# Experimental data from paper PMC5858514 (Theranostics, 2018).
# Experiments:
# [1] = test system: MDA-MB-231, OVCAR3, and U87MG cell lines; experiment: Cell viability MTT assay, three tumor cell lines stated together; type: cell-based, human; conditions: maximum / at the highest dose
# Summary of the method: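 MTT viability assay. Cells at 5 × 10^3 per well, kept at 37 °C, 5% CO2 with 10% FBS: MDA-MB-231 in L-15, OVCAR3 and 293T in DMEM, U87MG in MEM. Test compound from 3 pM to 1.6 nM for 24 h, six replicates. MTT (5 mg/mL stock) added for 4 h, medium replaced with DMSO, absorbance read at 490 nm.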
# U87MG cells = experiment: Apoptosis study, Annexin V-FITC/PI flow cytometry; type: cell-based, human; conditions: 24 h
# Summary of the method: (§1)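 Annexin V-FITC/PI apoptosis assay. Media: MDA-MB-231 in L-15, OVCAR3 in DMEM, U87MG in MEM; all with 10% FBS, 37 °C, 5% CO2. Cells in 6-well plates got 200 μL of 1 mg/mL test compound for 24 h, then two PBS (pH 7.4) washes. Binding buffer, propidium iodide and Annexin V-FITC were added before flow cytometry. Q2 was early apoptotic and Q4 late apoptotic; Q2+Q4 was taken as […].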
# OVCAR3 cells = experiment: Apoptosis study, Annexin V-FITC/PI flow cytometry; type: cell-based, human; conditions: OVCAR3, 24 h
# Summary of the method: as §1
# MDA-MB-231 cells = experiment: Apoptosis study, Annexin V-FITC/PI flow cytometry; type: cell-based, human; conditions: MDA-MB-231, 24 h
# Summary of the method: as §1
# MDA-MB-231 tumor = experiment: In vivo antitumor activity; set-up: species or system mice; conditions: three i.v. injections every other day, 6 mg/kg PTX equivalent
# Summary of the method: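 Female BALB/c nude mice were fed a folate-deficient diet for 6 days, then given MDA-MB-231 cells at the right axillary fossa. Treatment began at tumor volumes of 80–150 mm3, n = 5 per group, with a PBS (pH 7.4) control. Dosing was 6 mg/kg PTX equivalent by tail vein, three injections every other day. Tumor volume was measured every other day. Excised tumors were assayed for CD46 protein.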
# [2] = Toxicity in the therapy study: body weight and histopathology; type: in vivo, mice
# Summary of the method: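 Female nude mice bearing MDA-MB-231 tumors, n = 5 per group with a PBS (pH 7.4) control. They received 6 mg/kg PTX equivalent i.v. by tail vein, three doses every other day. Body weight was recorded every other day. Liver and kidneys were excised for pathology.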
compound,measurement,setting,value
"CC(=O)O[C@H]1C(=O)[C@@]2(C)[C@H]([C@H](OC(=O)c3ccccc3)[C@]3(O)C[C@H](OC(=O)[C@H](O)[C@@H](NC(=O)c4ccccc4)c4ccccc4)C(C)=C1C3(C)C)[C@]1(OC(C)=O)CO[C@@H]1C[C@@H]2O [PTX, paclitaxel]",cell inhibition ratio,[1],63%
same,cells undergoing early apoptosis (Q2),U87MG cells,29.8%
same,late apoptotic cells (Q4),U87MG cells,3.1%
same,cells undergoing early apoptosis (Q2),OVCAR3 cells,21.8%
same,late apoptotic cells (Q4),OVCAR3 cells,2.5%
same,cells undergoing early apoptosis (Q2),MDA-MB-231 cells,33.8%
same,late apoptotic cells (Q4),MDA-MB-231 cells,1.3%
same,tumor volume inhibition,MDA-MB-231 tumor,41.04%
same,histopathological examination (H&E) of liver and kidneys / major organs,"[2]; after treatment, compared with control group",no distinct pathologic changes
same,body weight loss,"[2]; day 21 post initial treatment, 6 mg/kg i.v. x3",0.65 ± 0.02 g
same,change in body weight,"[2]; over the study period, 6 mg/kg PTX equivalent i.v. x3",significant decrease
